GRK2 inh – compounds blocking aptamer binding on GRK2 – biochemical, human GRK2, bead flow cytometry, HTS, primary screen. FAM-aptamer displacement from GRK2. inhibition of aptamer binding, % at 10 µM. actives 0.59% (n = 330,000). AID 488847, 2010;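 active = inhibition of aptamer binding above 40%, roughly 3 SD of noise, on plates passing a quality check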;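 note: median bead fluorescence of bound FAM aptamer so fluorescent compounds give negative values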
Scp-1 inhibitor – Scp-1 phosphatase inhibitors, primary screen, biochemical, colorimetric, uHTS. Carboxy-terminal domain RNA polymerase II polypeptide A small phosphatase 1 (Homo …. Recombinant Scp1, phosphopeptide, malachite green phosphate absorbance. inhibition, % at 20 µM. actives 0.88% (n = 340,000). AID 493091, 2011;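 active = inhibition above about 50% at 20 µM, limit read from the data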
Target sequence (Q9GZU7 76-261 limits assumed): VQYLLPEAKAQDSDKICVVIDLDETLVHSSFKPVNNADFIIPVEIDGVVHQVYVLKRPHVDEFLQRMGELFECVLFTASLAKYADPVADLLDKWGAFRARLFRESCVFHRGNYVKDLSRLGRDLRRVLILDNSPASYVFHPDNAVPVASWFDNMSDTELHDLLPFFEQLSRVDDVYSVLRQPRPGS
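Incubation: 45 min enzyme reaction at room temperature / System: truncated SCP-1 phosphatase (76-261aa) / Reagent: Phospho 17-mer peptide substrate / Buffer or medium: Acidic Tris acetate buffer with magnesium and detergent / Signal: absorbance at 630 nm / Doses: one concentration, 20 µM, with 1.0% DMSO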
SUMO1 PPI mod – modulators of SUMO1 protein-protein interactions, primary screen, biochemical, uHTS. Small ubiquitin-related modifier 1 (Homo sapiens), P63165. SUMO1 binding to a labelled peptide, TR-FRET, 1 h. inhibition, % at 20 µM. actives 0.33% (n = 360,000); in the data active = inhibition above about 37%
Target sequence (P63165 whole entry, looked up): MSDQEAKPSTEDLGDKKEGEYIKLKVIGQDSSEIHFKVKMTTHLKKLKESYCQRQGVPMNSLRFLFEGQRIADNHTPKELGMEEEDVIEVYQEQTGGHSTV
LMPTP inh – LMPTP phosphatase inhibitors, primary screen, biochemical, fluorescence intensity, uHTS | inhibition, % at 20 µM | AID 651560, 2012 | recombinant LMPTP-A, OMFP fluorogenic substrate | Low molecular weight phosphotyrosine protein phosphatase (Homo sapiens), P24666 | actives 0.22% (n = 360,000);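 active = compounds that cut the enzyme signal by at least half of the control window in the single-dose screen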
Target sequence (P24666 whole entry, looked up): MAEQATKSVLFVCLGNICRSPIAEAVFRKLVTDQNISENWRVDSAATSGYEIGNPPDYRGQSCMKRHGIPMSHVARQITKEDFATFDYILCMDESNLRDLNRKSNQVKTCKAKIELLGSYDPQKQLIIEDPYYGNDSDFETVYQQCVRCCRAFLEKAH
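Test system – LMPTP-A phosphatase enzyme · Quantity – 0.625 nM LMPTP-A final · Reagent – OMFP substrate, 400 µM final · Dosing – one test concentration per compound, 20 µM, with 3% DMSO overall · Timing – 50 min enzyme reaction at room temperature, protected from light · Detection – fluorescence intensity · Controls – substrate-only low control, DMSO enzyme-plus-substrate high control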
DNMT1 inh – human DNMT1 methyltransferase inhibitors, primary screen, biochemical, molecular beacon, fluorescence, HinP1I cleavage, uHTS. DNA (cytosine-5)-methyltransferase 1 (Homo sapiens), P26358. inhibition (reported as % activation of signal), % at 10 µM. actives 0.83% (n = 360,000). AID 588458, 2011; in the data active = inhibition above about 50%
STEP block – STEP phosphatase inhibitors, primary screen, biochemical, fluorescence intensity, uHTS; inhibition, % at 20 µM; recombinant STEP, OMFP fluorogenic substrate; AID 588621, 2011; actives 0.25% (n = 360,000); Tyrosine-protein phosphatase non-receptor type 5 (Homo sapiens), P54829;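 active = inhibition at 20 µM, scaled per plate between control wells, above about 37%, limit read from the data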
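Material: STEP (striatal-enriched tyrosine phosphatase) enzyme, cell-free | Medium: 50 mM Bis-Tris pH 6.0 with 2.5 mM DTT and 0.005% Tween 20 | Read-out: Percent inhibition scaled to no-enzyme and uninhibited-enzyme controls, plate-pattern corrected | Signal: Fluorescence read at 480 nm ex / 540 nm em | Times: 20 min reaction, room temperature, in the dark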
STEP inh conf – STEP phosphatase inhibitor hit confirmation, biochemical, fluorescence intensity, single concentration; recombinant STEP, OMFP fluorogenic substrate; actives 32% (n = 520); AID 623866, 2012; shares compounds with STEP block; inhibition, % at 20 µM; call rule not given here
Of the large screens only hits and unclear results are named; the others gave an inactive call (follow-up assays come after a bar, where shown). Only some compounds are listed: those with a hit (about 2.1% of all), similar ones and a draw of the others.

Cc1ccccc1N1CC(C(=O)Nc2ccncc2)CC1=O (stereo not drawn)	none
O=C(Nc1cccc(Cl)c1)Nc1ccc2c(c1)C(=O)OC2	STEP block 111.5 | STEP inh conf inactive
S=C1NC[C@H](Cc2ccccc2)N1CC1CCN(CCCC2CCCC2)CC1	STEP block 43.0 (no result: GRK2 inh) | STEP inh conf inactive
C[C@H](CO)N1C[C@H](C)[C@@H](CN(C)C(=O)NC2CCCCC2)Oc2ccc(NS(=O)(=O)c3cn(C)cn3)cc2C1=O	none
CC(C(=O)Nc1ccc(O)cc1C(=O)O)N1C(=O)/C(=C\c2cccs2)SC1=S (stereo not drawn)	STEP block 77.0 | STEP inh conf 79.9
COc1ccc(CNC(=O)C(C)OC(=O)C23CC4CC(CC(O)(C4)C2)C3)cc1 (stereo not drawn)	STEP block 97 | STEP inh conf inactive
COCCCNC(=O)CCC(=O)Nc1ccc2nc(N3CCOCC3)cc(C)c2c1	none
COc1ccccc1Nc1ccc([N+](=O)[O-])cc1N	STEP block 46.8 | STEP inh conf 40.1
COc1cccc(C(=O)/C=C/Nc2ccc(S(=O)(=O)Nc3onc(C)c3C)cc2)c1	STEP block 43.2 | STEP inh conf inactive
Cc1cc([N+](=O)[O-])c2[nH]c(C(=O)N/N=C/c3ccccc3C(=O)O)c(-c3ccccc3)c2c1	STEP block 73.3 (no result: GRK2 inh) | STEP inh conf inactive
O=C(NCc1cccnc1)C(=O)N/N=C/c1ccccc1[N+](=O)[O-]	none
O=C(CCNC(=O)N1CCn2c1nc1ccccc12)NCc1ccccc1Cl	none
Cc1ccc(S(=O)(=O)N(C)c2ccc3c(ncn3C)c2[N+](=O)[O-])cc1	none
S=C(NCCCN1CCOCC1)Nc1ccc(Cl)cc1Cl	STEP block 42.4 | STEP inh conf inactive
COc1ccc(NC(=S)NCCN2CCC(C)CC2)cc1Cl	STEP block 90.0 | STEP inh conf 79.2
O=C(NC1CC1)c1cccc(NC(=O)C2CCN(S(=O)(=O)c3ccccc3C(F)(F)F)CC2)c1	none (no result: GRK2 inh, Scp-1 inhibitor)
CCOc1ccc(/C=N/NC(=O)c2[nH]c3ccc(C)cc3c2C)cc1	STEP block 80 | STEP inh conf inactive
COc1cc(C)c(NC(=O)C(=S)NCCc2ccccc2)cc1C	STEP block 47.4 | STEP inh conf inactive
CCCCNC(=O)C1c2ccccc2OCC(=O)N1CCc1c[nH]c2ccccc12 (stereo not drawn)	none (no result: GRK2 inh, Scp-1 inhibitor, DNMT1 inh, STEP block)
CCOc1ccc(C(=O)Nc2cc(-c3nc4ccccc4[nH]3)ccc2Cl)cc1[N+](=O)[O-]	STEP block 54 | STEP inh conf 47
N#Cc1cnc(SCC(=O)NNC(=O)COc2cccc3ccccc23)nc1N	STEP block 100.2 | STEP inh conf inactive
Cc1ccccc1C1(O)c2ccccc2-c2ccccc21	none (no result: GRK2 inh, Scp-1 inhibitor)
Cc1ccc(NC(=S)NCC2CCN(C(C)c3ccccc3)C2)cc1 (stereo not drawn)	STEP block 47 | STEP inh conf inactive
O=C(Nc1ccc(Cl)c(C(F)(F)F)c1)C1Cc2c(-c3ccc4c(c3)OCO4)ccnc2O1 (stereo not drawn)	none (no result: GRK2 inh, Scp-1 inhibitor)
CCO[C@@H]1OC(C(=O)N2CCCCCCC2)=C[C@H](c2ccc3c(c2)OCO3)[C@H]1CCCO	none
Cc1cc(NC2CCCCC2)nc2ccccc12	none
COc1ccc(NC(=S)NCCCN2CCCC2)cc1Cl	STEP block 89.9 | STEP inh conf 41.2
COCCNC(=O)C1(C)CCN(C(=O)c2cccnc2Oc2ccccc2)C1 (stereo not drawn)	none (no result: GRK2 inh, Scp-1 inhibitor)
C/C(=C\CNc1ncnc2nc[nH]c12)CO	none
Oc1c(Cl)cc(Cl)cc1Sc1cc(Cl)cc(Cl)c1O	none (no result: Scp-1 inhibitor, SUMO1 PPI mod, LMPTP inh, DNMT1 inh, STEP block)
CCOc1ccc(C(=O)Nc2nc(C)c(C(=O)OC)s2)cc1	STEP block 79.4 | STEP inh conf inactive

Assay outcomes (PubChem BioAssay)
